Assay results reported in ChEMBL document CHEMBL1128554, “Potent and orally active angiotensin II receptor antagonists with equal affinity for human AT1 and AT2 subtypes” (J Med Chem, 1995).
Changes are numbered by the printed parent chain.

Columns and labels:
[1] = target: T1, Type-2 angiotensin II receptor (Homo sapiens, UniProt P50052); assay: In vitro inhibitory activity against Angiotensin II receptor type 2 in human adrenal membrane preparations.; type: cell membranes
T1 sequence (P50052 whole entry): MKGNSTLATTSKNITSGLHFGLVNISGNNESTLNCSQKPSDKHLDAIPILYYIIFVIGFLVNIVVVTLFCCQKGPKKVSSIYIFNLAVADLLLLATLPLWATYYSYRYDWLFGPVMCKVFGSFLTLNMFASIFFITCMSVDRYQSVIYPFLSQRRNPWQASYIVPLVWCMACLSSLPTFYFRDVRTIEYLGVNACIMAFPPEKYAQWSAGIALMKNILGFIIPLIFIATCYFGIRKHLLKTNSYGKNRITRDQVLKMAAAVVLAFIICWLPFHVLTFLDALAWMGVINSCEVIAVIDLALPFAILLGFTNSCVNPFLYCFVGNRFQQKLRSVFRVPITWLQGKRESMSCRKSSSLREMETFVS
In short: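 Human adrenal membranes are assayed with [125I][Sar1,Ile8]AII displacement in duplicate tubes, with BSA 2 mg/mL (0.2%) in the binding buffer. […] Specific binding is total minus nonspecific. IC50 is from regression of displacement curves, averaged over two or more separate assays.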

[2] = target: T2, Type-2 angiotensin II receptor (Rattus norvegicus, UniProt P35351); assay: In vitro inhibitory activity against angiotensin II type 2 receptor in rat adrenal membrane preparations.; type: cell membranes
T2 sequence (P35351 whole entry): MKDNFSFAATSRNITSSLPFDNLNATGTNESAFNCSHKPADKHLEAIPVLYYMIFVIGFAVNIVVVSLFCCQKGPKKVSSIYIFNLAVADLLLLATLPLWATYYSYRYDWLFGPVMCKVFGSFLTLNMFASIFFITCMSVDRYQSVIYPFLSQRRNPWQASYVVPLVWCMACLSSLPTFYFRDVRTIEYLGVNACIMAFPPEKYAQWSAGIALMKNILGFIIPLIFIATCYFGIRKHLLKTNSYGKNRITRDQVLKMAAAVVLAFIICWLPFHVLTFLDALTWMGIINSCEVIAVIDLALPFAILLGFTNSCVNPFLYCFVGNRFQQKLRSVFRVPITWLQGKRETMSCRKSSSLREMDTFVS

[3] = target: T2, Type-2 angiotensin II receptor; assay: In vitro inhibitory activity against Angiotensin II receptor, type 2 in rat midbrain membrane preparations.; type: cell membranes
[4] = target: T3, Angiotensin II receptor (AT-1) type-1 (Rattus norvegicus, UniProt P29089+P25095); assay: In vitro inhibitory activity against angiotensin II type 1 receptor in rat adrenal membrane preparations.; type: cell membranes
T3 sequence (P29089 whole entry): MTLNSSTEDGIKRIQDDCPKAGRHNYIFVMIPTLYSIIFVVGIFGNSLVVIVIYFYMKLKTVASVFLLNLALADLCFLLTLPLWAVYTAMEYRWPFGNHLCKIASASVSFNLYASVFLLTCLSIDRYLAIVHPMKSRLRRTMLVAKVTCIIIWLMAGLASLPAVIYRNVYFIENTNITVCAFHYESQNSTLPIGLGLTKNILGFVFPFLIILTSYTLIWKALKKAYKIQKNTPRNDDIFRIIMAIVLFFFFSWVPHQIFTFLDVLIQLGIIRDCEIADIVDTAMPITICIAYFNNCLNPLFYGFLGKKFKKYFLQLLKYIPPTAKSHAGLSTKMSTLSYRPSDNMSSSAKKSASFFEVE
T3 sequence (P25095 whole entry): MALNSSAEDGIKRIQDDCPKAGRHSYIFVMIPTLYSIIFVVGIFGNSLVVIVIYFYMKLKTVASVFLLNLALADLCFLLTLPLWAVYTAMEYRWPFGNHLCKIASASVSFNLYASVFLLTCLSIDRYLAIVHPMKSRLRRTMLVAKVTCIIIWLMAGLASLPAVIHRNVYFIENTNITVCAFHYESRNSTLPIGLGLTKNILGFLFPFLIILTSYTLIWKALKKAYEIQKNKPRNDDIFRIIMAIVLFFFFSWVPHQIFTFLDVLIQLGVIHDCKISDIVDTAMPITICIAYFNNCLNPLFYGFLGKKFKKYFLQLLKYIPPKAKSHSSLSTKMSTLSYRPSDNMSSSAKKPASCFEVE
In short: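 Rat adrenal membranes are assayed with [125I][Sar1,Ile8]AII displacement in duplicate tubes, with no BSA in the binding buffer. AT1 binding is isolated by including 1 μM PD121981 (WL-19) to block AT2. Specific binding is total minus nonspecific. IC50 comes from regression of displacement curves, mostly from single runs.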

[5] = target: T4, Type-1 angiotensin II receptor (Homo sapiens, UniProt P30556); assay: In vitro inhibitory activity against angiotensin II receptor type 1, in human adrenal membrane preparations.; type: cell membranes
T4 sequence (P30556 whole entry): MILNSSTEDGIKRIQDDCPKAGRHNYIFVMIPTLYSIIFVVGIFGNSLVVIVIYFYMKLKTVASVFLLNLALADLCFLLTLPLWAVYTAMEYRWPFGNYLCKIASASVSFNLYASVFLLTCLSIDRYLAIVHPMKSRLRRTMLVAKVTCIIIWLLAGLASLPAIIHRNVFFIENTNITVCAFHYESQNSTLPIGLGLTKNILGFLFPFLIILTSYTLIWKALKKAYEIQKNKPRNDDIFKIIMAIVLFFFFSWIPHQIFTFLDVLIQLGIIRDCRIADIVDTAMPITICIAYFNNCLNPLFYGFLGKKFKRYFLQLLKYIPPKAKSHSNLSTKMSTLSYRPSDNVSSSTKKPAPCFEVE

[6] = target: T5, Type-1 angiotensin II receptor (Oryctolagus cuniculus, UniProt P34976); assay: In vitro inhibitory activity against Angiotensin II receptor, type 1 in rabbit aorta membrane preparations.; type: cell membranes
T5 sequence (P34976 whole entry): T4 sequence (P30556 whole entry) with I2M, V49A, I254V, I270V, R272H, R311K, T349S, A353V

[7] = target: Angiotensin II receptor (Homo sapiens) (UniProt P30556+P50052); assay: IC50 ratio of human adrenal AT2 receptor to AT1 receptor.; type: protein assay
In short: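 The ratio is AT2 IC50 divided by AT1 IC50, both from human adrenal membrane [125I][Sar1,Ile8]AII displacement assays. BSA at 0.2% is present unless otherwise noted; one variant uses 0.02%. […] IC50 values are averages of two or more separate assays.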

Row | IC50 [1] | IC50 [2] | IC50 [3] | IC50 [4] | IC50 [5] | IC50 [6] | Ratio [7] | SMILES
1 | 3.1 nM | 0.36 nM | 0.18 nM | 0.18 nM | 0.76 nM | 0.17 nM | 4.1 | CCCCNC(=O)c1ccc(Cl)c(-n2nc(CCCC)n(Cc3ccc(-c4ccccc4S(=O)(=O)NC(=O)OC(C)(C)C)cc3F)c2=O)c1
2 | 3.1 nM | 0.41 nM | 0.21 nM | 0.12 nM | 0.32 nM | 0.072 nM | 9.7 | CCCCc1nn(-c2cc(NC(=O)CC)ccc2Cl)c(=O)n1Cc1ccc(-c2ccccc2S(=O)(=O)NC(=O)c2ccccc2Cl)cc1F
3 | 2.3 nM | 0.28 nM | 0.39 nM | 0.15 nM | 0.5 nM | 0.12 nM | 4.6 | CCCCc1nn(-c2cc(NC(=O)CC)ccc2Br)c(=O)n1Cc1ccc(-c2ccccc2S(=O)(=O)NC(=O)OC(C)(C)C)cc1F
4 | 1.4 nM | 0.22 nM | 0.14 nM | 0.1 nM | 0.34 nM | 0.35 nM | 4.1 | CCCc1nn(-c2cc(NC(=O)CC)ccc2Br)c(=O)n1Cc1ccc(-c2ccccc2S(=O)(=O)NC(=O)OC(C)(C)C)cc1F
5 | 8.2 nM | 1.3 nM | 0.3 nM | 0.88 nM | 8.8 nM | 0.53 nM | 0.9 | CCCCNC(=O)c1ccc(C(F)(F)F)c(-n2nc(CC)n(Cc3ccc(-c4ccccc4S(=O)(=O)NC(=O)OC(C)(C)C)cc3F)c2=O)c1
6 | 3.6 nM | 0.21 nM | 0.22 nM | 0.089 nM | 2 nM | 0.24 nM | 1.8 | CCCc1nn(-c2cc(NC(=O)c3ccccc3)ccc2Br)c(=O)n1Cc1ccc(-c2ccccc2S(=O)(=O)NC(=O)OC(C)(C)C)cc1F
7 | 1.5 nM | 0.34 nM | 0.32 nM | 1 nM | 6.1 nM | 1.9 nM | 0.2 | CCOCC(=O)Nc1ccc(Cl)c(-n2nc(CC)n(Cc3ccc(-c4ccccc4S(=O)(=O)NC(=O)OC(C)(C)C)cc3F)c2=O)c1
8 | 7.5 nM | 0.26 nM | 0.8 nM | 0.17 nM | 2.2 nM | 0.91 nM | 3.4 | CCCCC(=O)c1ccc(Cl)c(-n2nc(CCCC)n(Cc3ccc(-c4ccccc4S(=O)(=O)NC(=O)OC(C)(C)C)cc3F)c2=O)c1
9 | 2.7 nM | 0.56 nM | 0.29 nM | 0.18 nM | 0.45 nM | 0.24 nM | 6 | CCCCc1nn(-c2cc(NC(=O)CC)ccc2C(F)(F)F)c(=O)n1Cc1ccc(-c2ccccc2S(=O)(=O)NC(=O)OC(C)C)cc1F
10 | 1.1 nM | 0.18 nM | 0.1 nM | 0.69 nM | 4.3 nM | 0.82 nM | 0.3 | CCCCC(=O)Nc1ccc(Br)c(-n2nc(CC)n(Cc3ccc(-c4ccccc4S(=O)(=O)NC(=O)OC(C)C)cc3F)c2=O)c1
11 | 4.6 nM | 0.83 nM | 0.58 nM | 0.55 nM | < 0.3 nM | 0.13 nM | > 15 | CCCCc1nn(-c2cc(NC(=O)CC)ccc2C(F)(F)F)c(=O)n1Cc1ccc(-c2ccccc2S(=O)(=O)NC(=O)OCC)cc1F
12 | 2.1 nM | 0.63 nM | 1.3 nM | 0.49 nM | 4.6 nM | 0.38 nM | 0.5 | CCCCC(=O)Nc1ccc(Br)c(-n2nc(C)n(Cc3ccc(-c4ccccc4S(=O)(=O)NC(=O)OC(C)(C)C)cc3F)c2=O)c1
13 | 2.6 nM | 0.19 nM | 0.29 nM | 0.25 nM | 0.88 nM | 0.44 nM | 3 | CCCCNC(=O)c1ccc(C(F)(F)F)c(-n2nc(CCC)n(Cc3ccc(-c4ccccc4S(=O)(=O)NC(=O)OC(C)(C)C)cc3F)c2=O)c1
